Reference: PMC9082781 (ACS infectious diseases, 2021)
Converted amounts (≈) assume the structure as drawn. Like-named read-outs stand apart in the source and are kept apart here. Non-standard residues stand in square brackets, D forms with d. Residues, ends and D or L forms follow the SMILES beside them. *: point of attachment. Decanoyl = CCCCCCCCCC(=O)*; Octanoyl = CCCCCCCC(=O)*

Assays:
P. aeruginosa PAO1 [1] = details: LL-37; ref [36]; cited from earlier work
[2] = tested on: Klebsiella pneumonia ATCC 13883; details: LL-37; ref [36]; cited from earlier work
human red blood cells [3] = details: LL-37; ref [36]; cited from earlier work
S. aureus USA300 LAC [4] = details: for Minimal inhibitory concentration (MIC): USA300, pH 7.4
E. coli ATCC25922 [5] = details: LL-37; ref [36]; cited from earlier work
HaCaT cells = assay type: cell-based, human
E. coli ATCC25922 [6] = tested on: E. coli ATCC25922
P. aeruginosa PAO1 [7] = assay type: cell-based, Pseudomonas aeruginosa
[8] = tested on: Klebsiella pneumonia ATCC 13883; assay type: cell-based, Klebsiella pneumoniae
human red blood cells [9] = assay type: cell-based; details: red cells of human, 1 h
S. aureus V8 protease = S. aureus V8 protease (Staphylococcus aureus, UniProt P0C1U8); assay type: in vitro ADME; details: 10 mM PBS pH 7.4, 37 °C, 3 h and 1 day, SDS-PAGE, Coomassie
S. aureus V8 protease, sequence (P0C1U8 69-336): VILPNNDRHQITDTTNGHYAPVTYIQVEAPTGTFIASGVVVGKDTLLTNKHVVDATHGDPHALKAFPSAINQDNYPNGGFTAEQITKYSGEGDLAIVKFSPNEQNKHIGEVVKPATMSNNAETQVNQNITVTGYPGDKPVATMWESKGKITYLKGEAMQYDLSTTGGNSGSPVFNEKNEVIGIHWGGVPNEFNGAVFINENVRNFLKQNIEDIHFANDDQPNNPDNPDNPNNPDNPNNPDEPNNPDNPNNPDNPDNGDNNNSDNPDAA

S. aureus USA300 LAC [10] = experiment: Bacterial membrane permeation; assay type: cell-based, Staphylococcus aureus; details: 12.5 μM, 37 °C, fluorescence read every 5 min
Method in brief: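 Exponential-phase S. aureus USA300 at final OD600 ~0.1 in TSB or PBS, with propidium iodide (20 μM as added) and serially diluted peptide (12.5 μM in figure). Daptomycin and rifamycin serve as controls. Incubated at 37 °C with 100 rpm shaking in a plate reader. Fluorescence (ex 584/em 620 nm) read every 5 min for 24 cycles; average values plotted.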

S. aureus USA300 LAC [11] = experiment: Systemic efficacy in neutropenic murine infection model; assay type: in vivo, mouse; details: neutropenic mice, single dose 5 mg/kg i.p., n = 8, vs untreated
Method in brief: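 Female C57BL/6 mice, 6 weeks old, made neutropenic with cyclophosphamide (day 1 150 mg/kg, day 4 100 mg/kg). Day 5: i.p. infection with ~2×10⁶ CFU S. aureus USA300. Single i.p. peptide dose 2 h later. Spleen, liver, lung and kidney weighed, homogenized in PBS, diluted, plated on blood agar (37 °C, overnight). CFU per tissue; Mann-Whitney test.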

fungal proteinase K = fungal proteinase K (Parengyodontium album, UniProt P06873); experiment: Protease stability by SDS-PAGE, proteinase K; assay type: in vitro ADME; details: 10 mM PBS pH 7.4, 37 °C, 1 day, Coomassie
fungal proteinase K, sequence (P06873 106-384): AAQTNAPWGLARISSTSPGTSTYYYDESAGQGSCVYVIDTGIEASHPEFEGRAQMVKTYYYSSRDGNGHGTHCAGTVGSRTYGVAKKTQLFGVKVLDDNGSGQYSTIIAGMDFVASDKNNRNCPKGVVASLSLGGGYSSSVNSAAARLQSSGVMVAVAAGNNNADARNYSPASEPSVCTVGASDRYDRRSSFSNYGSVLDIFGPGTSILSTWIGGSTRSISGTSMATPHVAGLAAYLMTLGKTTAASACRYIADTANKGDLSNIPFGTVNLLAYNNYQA

C57BL/6 mice = experiment: In vivo toxicity; design: species or system mouse
[12] = tested on: MCP-1, IL-17A, IL-10, TNF-α; experiment: Cytokine levels in tissues surrounding catheters; assay type: in vivo, mouse; details: tissue surrounding catheter, day 3 after peptide treatment
Method in brief: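 Catheter biofilm mouse model under ketamine/xylazine (100/10 mg/kg) anesthesia. Peptide 15 mg/kg injected at five sites in and around the catheter 2 h post infection. Untreated infected and uninfected-catheter groups included. Day 3: CO₂ euthanasia, peri-catheter tissue harvested and homogenized, stored at −80 °C. Cytokines quantified by individual mouse cytokine ELISA kits in duplicate with standards.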

S. aureus USA300 LAC [13] = experiment: Resistance development, multiple passage experiment; assay type: cell-based, Staphylococcus aureus; details: 14 days/passages at sub-MIC; average of three independent experiments

Row | SMILES | relative toxicity to HaCaT cells (HaCaT cells) | MIC EC (E. coli ATCC25922 [6]) [µM] | MIC PA (P. aeruginosa PAO1 [7]) [µM] | Minimal inhibitory concentration (MIC) (S. aureus USA300 LAC [4]) [µM] | MIC KP [8] [µM] | HC50 (human red blood cells [9]) [µM] | stability to S. aureus V8 protease (S. aureus V8 protease) | membrane permeation (propidium iodide fluorescence) (S. aureus USA300 LAC [10]) | MIC increase during serial passages (S. aureus USA300 LAC [13]) | other results
1 | CC[C@H](C)[C@H](NC(=O)[C@H](CCCCN)NC(=O)[C@H](CCC(=O)O)NC(=O)[C@H](CCCCN)NC(=O)[C@H](CO)NC(=O)[C@H](CCCCN)NC(=O)[C@H](CCCNC(=N)N)NC(=O)[C@H](Cc1ccccc1)NC(=O)[C@H](Cc1ccccc1)NC(=O)[C@H](CC(=O)O)NC(=O)CNC(=O)[C@H](CC(C)C)NC(=O)[C@@H](N)CC(C)C)C(=O)NCC(=O)N[C@@H](CCCCN)C(=O)N[C@@H](CCC(=O)O)C(=O)N[C@@H](Cc1ccccc1)C(=O)N[C@@H](CCCCN)C(=O)N[C@@H](CCCNC(=N)N)C(=O)N[C@H](C(=O)N[C@H](C(=O)N[C@@H](CCC(N)=O)C(=O)N[C@@H](CCCNC(=N)N)C(=O)N[C@H](C(=O)N[C@@H](CCCCN)C(=O)N[C@@H](CC(=O)O)C(=O)N[C@@H](Cc1ccccc1)C(=O)N[C@@H](CC(C)C)C(=O)N[C@@H](CCCNC(=N)N)C(=O)N[C@@H](CC(N)=O)C(=O)N[C@@H](CC(C)C)C(=O)N[C@H](C(=O)N1CCC[C@H]1C(=O)N[C@@H](CCCNC(=N)N)C(=O)N[C@H](C(=O)N[C@@H](CCC(=O)O)C(=O)N[C@@H](CO)C(=O)O)[C@@H](C)O)C(C)C)[C@@H](C)CC)C(C)C)[C@@H](C)CC [LL-37] | – | – | – | – | – | – | – | – | – | MIC PA (P. aeruginosa PAO1 [1]): >50 µM; MIC KP [2]: 6.2 µM (≈ 27.9 µg/mL); HC50 (human red blood cells [3]): 170 µM; Minimal inhibitory concentration against S. aureus (S. aureus USA300 LAC [4]; 10% TSB): 50 µM (≈ 225 µg/mL); Minimal inhibitory concentration against S. aureus (S. aureus USA300 LAC [4]; 50% TSB): >50 µM; Minimal inhibitory concentration against S. aureus (S. aureus USA300 LAC [4]; 100% MHB): >50 µM; Minimal inhibitory concentration against S. aureus (S. aureus USA300 LAC [4]; 100% TSB): >50 µM; MIC EC (E. coli ATCC25922 [5]): 3.1 to 6.2 µM
2 | CCCCCCCC(=O)N[C@@H](CCCCN)C(=O)N[C@@H](CCCNC(=N)N)C(=O)N[C@H](C(=O)N[C@@H](Cc1c[nH]c2ccccc12)C(=O)N[C@@H](CCC(N)=O)C(=O)N[C@@H](CCCNC(=N)N)C(=O)N[C@H](C(=O)N[C@@H](CCCCN)C(=O)N[C@@H](CC(=O)O)C(=O)N[C@@H](Cc1ccccc1)C(N)=O)[C@@H](C)CC)[C@@H](C)CC [Peptide C8-KR10] (Octanoyl-KRIWQRIKDF-NH2) | slightly less toxic than C8-KR10d | 6.2 (≈ 9.39 µg/mL) | 6.2 (≈ 9.39 µg/mL) | 6.2 (≈ 9.39 µg/mL) | 25 (≈ 37.9 µg/mL) | – | – | – | – | –
3 | CCCCCCCCCC(=O)N[C@@H](CCCCN)C(=O)N[C@@H](CCCNC(=N)N)C(=O)N[C@H](C(=O)N[C@@H](Cc1c[nH]c2ccccc12)C(=O)N[C@@H](CCC(N)=O)C(=O)N[C@@H](CCCNC(=N)N)C(=O)N[C@H](C(=O)N[C@@H](CCCCN)C(N)=O)[C@@H](C)CC)[C@@H](C)CC [Peptide C10-KR8] (Decanoyl-KRIWQRIK-NH2) | – | 12.5 (≈ 16 µg/mL) | – | 3.1 (≈ 3.97 µg/mL) | 50 (≈ 64 µg/mL) | 300 | except for S. aureus V8 protease | – | – | MIC SA (S. aureus USA300 LAC [4]; USA300): 1.5 to 3.1 µM
4 | CCCCCCCCCC(=O)N[C@H](CCCCN)C(=O)N[C@H](CCCNC(=N)N)C(=O)N[C@@H](C(=O)N[C@H](Cc1c[nH]c2ccccc12)C(=O)N[C@H](CCC(N)=O)C(=O)N[C@H](CCCNC(=N)N)C(=O)N[C@@H](C(=O)N[C@H](CCCCN)C(N)=O)[C@H](C)CC)[C@H](C)CC [Peptide C10-KR8d] (Decanoyl-[dK][dR][dI][dW][dQ][dR][dI][dK]-NH2) | slightly more toxic than C10-KR8 | – | 6.2 (≈ 7.94 µg/mL) | 3.1 (≈ 3.97 µg/mL) | 25 (≈ 32 µg/mL) | 300 | resistant | able to permeate the membranes | no changes | CFU decrease in kidney (S. aureus USA300 LAC [11]): not in spleen and kidney; CFU decrease in spleen (S. aureus USA300 LAC [11]): not in spleen and kidney; stability to fungal proteinase K (fungal proteinase K): resistant; survival (C57BL/6 mice; 10 mg/kg i.p., female C57BL/6 mice n=3, 5 days observation): all mice survived; survival (C57BL/6 mice; 20 mg/kg i.p., female C57BL/6 mice n=3, 5 days observation): all mice survived; survival (C57BL/6 mice; 40 mg/kg i.p., female C57BL/6 mice n=3, died in a day): all mice died; maximal tolerated dose (MTD) (C57BL/6 mice; i.p., C57BL/6 mice, 20 mg/kg or more but less than 40 mg/kg): ≥ 20 mg/kg; IL-10 level [12]: decrease; IL-17A level [12]: up-regulation; MCP-1/CCL2 level [12]: up-regulation; TNFα level [12]: decrease
5 | CCOc1ccc2ccccc2c1C(=O)N[C@@H]1C(=O)N2[C@@H]1SC(C)(C)[C@@H]2C(=O)O [nafcillin, reference compound] | – | – | – | – | – | – | – | – | over 30 fold | –
6 | CO[C@H]1/C=C/O[C@@]2(C)Oc3c(C)c(O)c4c(O)c(cc(O)c4c3C2=O)NC(=O)/C(C)=C\C=C\[C@H](C)[C@H](O)[C@@H](C)[C@@H](O)[C@@H](C)[C@H](OC(C)=O)[C@@H]1C [rifamycin, reference compound] | – | – | – | – | – | – | – | unable to achieve the same effect | – | –
